Calls of active or inactive are those of the source. No cut-off for these calls is given here.
How the values were obtained:
[1] = test system: K562; assay: Antiproliferative activity against human K562 cells assessed as growth inhibition after 48 hrs by CellTiter-Glo assay; assay type: functional; details: K562, 48 h
[2] = target: T1, Tyrosine-protein kinase JAK2 (Homo sapiens, UniProt O60674); assay: Inhibition of human recombinant JAK2 using Z'LYTETry6 peptide substrate after 1 hr by microplate reader
[3] = test system: NCI-H460; assay: Antiproliferative activity against human NCI-H460 cells assessed as growth inhibition after 48 hrs by SRB assay; assay type: functional; details: NCI-H460, 48 h
[4] = test system: HEL; assay: Antiproliferative activity against human HEL cells assessed as growth inhibition after 48 hrs by CellTiter-Glo assay; assay type: functional
[5] = target: T2, Receptor-type tyrosine-protein kinase FLT3 (Homo sapiens, UniProt P36888); assay: Inhibition of human recombinant FLT3 after 1 hr by LanthaScreen assay platform
T2 sequence (P36888 whole entry): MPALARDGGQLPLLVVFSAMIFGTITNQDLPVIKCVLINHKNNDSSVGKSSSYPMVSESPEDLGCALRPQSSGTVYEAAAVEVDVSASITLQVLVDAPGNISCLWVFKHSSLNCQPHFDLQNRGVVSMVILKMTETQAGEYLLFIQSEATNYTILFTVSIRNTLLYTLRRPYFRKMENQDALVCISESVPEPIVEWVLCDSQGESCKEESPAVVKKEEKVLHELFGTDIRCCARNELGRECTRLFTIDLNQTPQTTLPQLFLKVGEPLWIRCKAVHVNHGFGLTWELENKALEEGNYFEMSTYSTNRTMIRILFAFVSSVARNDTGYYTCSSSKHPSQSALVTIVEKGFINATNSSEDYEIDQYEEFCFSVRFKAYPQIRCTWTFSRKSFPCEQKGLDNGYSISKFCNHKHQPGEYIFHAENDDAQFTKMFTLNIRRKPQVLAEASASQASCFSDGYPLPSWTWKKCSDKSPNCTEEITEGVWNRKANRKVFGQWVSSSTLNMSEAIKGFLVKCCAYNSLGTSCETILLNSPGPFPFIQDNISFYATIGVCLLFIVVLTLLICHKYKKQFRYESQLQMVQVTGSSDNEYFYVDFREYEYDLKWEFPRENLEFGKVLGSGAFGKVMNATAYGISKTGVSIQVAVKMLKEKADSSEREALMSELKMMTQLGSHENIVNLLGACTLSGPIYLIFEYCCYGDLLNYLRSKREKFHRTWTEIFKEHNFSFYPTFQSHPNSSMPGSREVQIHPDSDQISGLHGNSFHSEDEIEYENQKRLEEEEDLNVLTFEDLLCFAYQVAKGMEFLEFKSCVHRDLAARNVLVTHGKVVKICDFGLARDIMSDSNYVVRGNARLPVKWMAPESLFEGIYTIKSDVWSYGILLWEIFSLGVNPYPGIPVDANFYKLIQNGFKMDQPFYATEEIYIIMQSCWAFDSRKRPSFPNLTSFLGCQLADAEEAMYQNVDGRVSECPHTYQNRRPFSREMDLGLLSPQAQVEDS
Method in brief: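 TR-FRET binding format. Recombinant FLT3 incubated 1 h at room temperature with Eu-anti-His antibody, Alexa Fluor 647-labelled kinase tracer 236 and varied compound concentrations. Signal read as the 665/615 nm emission ratio. Values are means ± SD of three independent experiments.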

[6] = test system: MV4-11; assay: Antiproliferative activity against human MV4-11 cells assessed as growth inhibition after 48 hrs by CellTiter-Glo assay; assay type: functional; details: MV4-11, 48 h
[7] = Antiproliferative activity against human HCT116 cells assessed as growth inhibition after 48 hrs by SRB assay; assay type: functional; details: HCT-116, 48 h
[8] = test system: MDA-MB-435; assay: Antiproliferative activity against human MDA-MB-435 cells assessed as growth inhibition after 48 hrs by SRB assay; assay type: functional; details: MDA-MB-435, 48 h
[9] = Antiproliferative activity against human OVCAR5 cells assessed as growth inhibition after 48 hrs by SRB assay; assay type: functional; details: OVCAR-5, 48 h
[10] = Antiproliferative activity against human HL60 cells assessed as growth inhibition after 48 hrs by CellTiter-Glo assay; assay type: functional; details: HL-60, 48 h
[11] = test system: MCF7; assay: Antiproliferative activity against human MCF7 cells assessed as growth inhibition after 48 hrs by SRB assay; assay type: functional; details: MCF7, 48 h
[12] = target: Histone deacetylase; assay: Inhibition of HDAC (unknown origin) using Fluor de Lys substrate after 2 hrs by microplate reader; assay type: protein assay, Homo sapiens
[13] = test system: MV4-11; assay: Inhibition of AKT phosphorylation in human MV4-11 cells after 24 hrs by Western blot analysis; assay type: cell-based
Method in brief: (§1)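 Cells plated at 0.2 × 10⁶ per mL with or without varied compound concentrations, incubated 24 h, then lysed in whole-cell lysis buffer. Total extracts run on SDS-PAGE and western blotted with antibodies to acetyl-histone H3, acetyl-tubulin, tubulin, phospho-FLT3 Y591, phospho-JAK2 Y1007/1008, phospho-STAT5 Y694 and phospho-AKT T308. HRP-labelled secondary antibodies used for detection.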

[14] = target: Receptor-type tyrosine-protein kinase FLT3 (Homo sapiens) (UniProt P36888); details: HEL, 0.1 to 0.5 uM
[15] = test system: MV4-11; assay: Inhibition of STAT5 phosphorylation in human MV4-11 cells after 24 hrs by Western blot analysis; assay type: cell-based; method in brief: as §1
[16] = target: T1, Tyrosine-protein kinase JAK2; assay: Decrease in JAK2 phosphorylation in human HEL cells at 0.1 to 0.5 uM after 24 hrs by Western blot analysis; assay type: cell-based; method in brief: as §1
[17] = target: Tubulin (Homo sapiens) (UniProt P68371+Q9H4B7+P0DPH7+P68366+Q13509+Q71U36+P04350+Q3ZCM7+P07437+P68363+Q9BQE3+Q6PEY2+Q13885+Q9BVA1+Q9BUF5); assay: Induction of tubulin acetylation in human MV4-11 cells after 24 hrs by Western blot analysis; assay type: cell-based; method in brief: as §1
[18] = target: Histone deacetylase (Homo sapiens) (UniProt Q13547+O15379+Q9UBN7+Q92769+Q9UQL6+Q8WUI4+Q9BY41+Q96DB2+P56524+Q9UKV0+Q969S8); assay: Induction of HDAC-mediated histone H3 acetylation in human MV4-11 cells after 24 hrs by Western blot analysis; assay type: cell-based; method in brief: as §1

T1 sequence (O60674 whole entry): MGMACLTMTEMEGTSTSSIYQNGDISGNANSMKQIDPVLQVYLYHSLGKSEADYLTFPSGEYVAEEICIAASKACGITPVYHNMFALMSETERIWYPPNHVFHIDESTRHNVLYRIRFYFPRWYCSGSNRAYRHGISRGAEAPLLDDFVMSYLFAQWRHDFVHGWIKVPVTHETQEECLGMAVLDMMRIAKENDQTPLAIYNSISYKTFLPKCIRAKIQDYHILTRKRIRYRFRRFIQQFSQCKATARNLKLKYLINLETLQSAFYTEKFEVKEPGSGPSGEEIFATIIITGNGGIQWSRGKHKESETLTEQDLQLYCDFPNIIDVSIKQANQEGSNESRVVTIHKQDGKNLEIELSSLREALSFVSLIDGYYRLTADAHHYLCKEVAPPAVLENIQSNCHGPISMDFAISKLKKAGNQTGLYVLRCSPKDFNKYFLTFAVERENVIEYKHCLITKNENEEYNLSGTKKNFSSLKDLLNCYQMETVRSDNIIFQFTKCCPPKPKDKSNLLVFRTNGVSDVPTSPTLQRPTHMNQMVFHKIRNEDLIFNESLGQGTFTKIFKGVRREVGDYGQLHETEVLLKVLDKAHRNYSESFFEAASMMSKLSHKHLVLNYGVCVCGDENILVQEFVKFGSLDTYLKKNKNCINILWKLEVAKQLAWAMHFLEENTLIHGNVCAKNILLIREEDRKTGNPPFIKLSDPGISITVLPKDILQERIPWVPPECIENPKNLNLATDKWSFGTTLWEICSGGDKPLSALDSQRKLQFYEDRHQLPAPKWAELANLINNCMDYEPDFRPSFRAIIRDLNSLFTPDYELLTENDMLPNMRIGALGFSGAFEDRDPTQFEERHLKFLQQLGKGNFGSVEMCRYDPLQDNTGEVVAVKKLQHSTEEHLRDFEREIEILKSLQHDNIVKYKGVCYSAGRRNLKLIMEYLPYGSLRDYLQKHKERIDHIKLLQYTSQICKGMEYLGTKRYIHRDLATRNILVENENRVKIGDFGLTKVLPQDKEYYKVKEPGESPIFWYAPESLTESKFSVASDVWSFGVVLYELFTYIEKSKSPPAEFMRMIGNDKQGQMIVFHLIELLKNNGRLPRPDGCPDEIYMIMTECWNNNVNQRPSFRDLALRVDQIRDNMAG

SMILES | GI50 [1] | IC50 [2] | GI50 [3] | GI50 [4] | IC50 [5] | GI50 [6] | GI50 [7] | GI50 [8] | GI50 [9] | GI50 [10] | GI50 [11] | IC50 [12] | inhibition [13] | inhibition [14] | inhibition [15] | inhibition [16] | Activity [17] | Activity [18]
O=C(CCCCN1C/C=C/CCOc2cccc(c2)-c2ccnc(n2)Nc2cccc(c2)C1)NO | 2450 nM | 293 nM | 1770 nM | 510 nM | 180 nM | 660 nM | 1530 nM | 2720 nM | 1220 nM | 3030 nM | 1130 nM | 251 nM |  |  |  |  |  | 
O=C(CCCCCCC(=O)Nc1ccccc1)NO [VORINOSTAT] |  | > 10000 nM |  |  | > 10000 nM |  |  |  |  |  |  |  |  |  |  |  |  | 
O=C(CCCCCN1C/C=C/CCOc2cccc(c2)-c2ccnc(n2)Nc2cccc(c2)C1)NO | 2320 nM | 1040 nM | 1600 nM | 2260 nM | 108 nM | 530 nM | 1330 nM | 2630 nM | 1420 nM | 2620 nM | 1320 nM | 152 nM |  |  |  |  |  | 
O=C(CCCCCCCC(=O)N1C/C=C/COCc2cccc(c2)-c2ccnc(n2)Nc2cccc(c2)C1)NO | 2640 nM | 835 nM |  | 4780 nM | 272 nM | 780 nM |  |  |  | 1660 nM |  | 334 nM |  |  |  |  |  | 
O=C(CCCCCN1C/C=C/COCc2cccc(c2)-c2ccnc(n2)Nc2cccc(c2)C1)NO | 2090 nM | 594 nM |  | 680 nM | 288 nM | 520 nM |  |  |  | 2300 nM |  | 123 nM |  |  |  |  |  | 
CN1C/C=C/CCOc2cccc(c2)-c2ccnc(n2)Nc2cccc(c2)C1 [ZOTIRACICLIB] | 1230 nM | 170 nM |  | 790 nM | 42 nM | 660 nM |  |  |  | 1130 nM |  |  |  |  |  |  |  | 
O=C(CCCCC(=O)N1C/C=C/COCc2cccc(c2)-c2ccnc(n2)Nc2cccc(c2)C1)NO | 4970 nM | 547 nM |  | 2940 nM | 221 nM | 2060 nM |  |  |  | 4430 nM |  | 402 nM |  |  |  |  |  | 
O=C(CCCCCCC(=O)N1C/C=C/CCOc2cccc(c2)-c2ccnc(n2)Nc2cccc(c2)C1)NO | 4790 nM | 558 nM |  | 5250 nM | 1260 nM | 5890 nM |  |  |  | 6730 nM |  | 310 nM |  |  |  |  |  | 
O=C(CCCCC(=O)N1C/C=C/CCOc2cccc(c2)-c2ccnc(n2)Nc2cccc(c2)C1)NO | 1440 nM | 246 nM | 2250 nM | 2110 nM | 556 nM | 1010 nM | 1590 nM | 2410 nM | 1520 nM | 1270 nM | 2090 nM | 848 nM |  |  |  |  |  | 
O=C(CCCCCCC(=O)N1C/C=C/COCc2cccc(c2)-c2ccnc(n2)Nc2cccc(c2)C1)NO | 4390 nM | 684 nM |  | 5030 nM | 833 nM | 1410 nM |  |  |  | 2870 nM |  | 293 nM |  |  |  |  |  | 
O=C(CCCCCCCC(=O)N1C/C=C/CCOc2cccc(c2)-c2ccnc(n2)Nc2cccc(c2)C1)NO | 2020 nM |  |  | 6260 nM |  |  |  |  |  | 1950 nM |  | 355 nM |  |  |  |  |  | 
O=C(CCCCCCN1C/C=C/CCOc2cccc(c2)-c2ccnc(n2)Nc2cccc(c2)C1)NO | 1020 nM | 686 nM | 1070 nM | 340 nM | 87 nM | 270 nM | 820 nM | 1770 nM | 1220 nM | 1030 nM | 950 nM | 87 nM | Dose-dependent effect | Dose-dependent effect | Dose-dependent effect | Active | Dose-dependent effect | Dose-dependent effect
O=C(CCCCN1C/C=C/COCc2cccc(c2)-c2ccnc(n2)Nc2cccc(c2)C1)NO | 1830 nM | 392 nM | 1420 nM | 490 nM | 218 nM | 370 nM | 810 nM | 1880 nM | 1130 nM | 2050 nM | 1070 nM | 158 nM |  |  |  |  |  | 
O=C(CCCCCCN1C/C=C/COCc2cccc(c2)-c2ccnc(n2)Nc2cccc(c2)C1)NO | 940 nM | 613 nM | 1190 nM | 700 nM | 217 nM | 320 nM | 900 nM | 1500 nM | 1420 nM | 900 nM | 1130 nM | 159 nM |  |  |  |  |  | 

— ChEMBL document CHEMBL3414525, “Macrocyclic compounds as anti-cancer agents: design and synthesis of multi-acting inhibitors against HDAC, FLT3 and JAK2” (Eur J Med Chem, 2015)
